Screening results deposited in PubChem by SRMLSC.
The sample as a whole holds a higher share of hits than the screen did.
H69AR inhibit: proliferation blockers of H69AR lung cancer cells, primary screen, cell-based, human, 86K library; H69AR lung tumor viability, ATP luminescence, 72 h; active compounds read low; viability, % at 10 µM; 6% of 85,000 active;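 active = viability at or below 40%; inactive = viability above 40%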;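 note: multidrug resistant small cell line overexpressing MRP-1 efflux transporter; 100% = mean luminescence of untreated control wells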
HCT116 PTEN-null: growth suppression of PTEN-null HCT116, primary screen, cell-based, CellTiter-Glo; 1.2% of 140,000 active; viability, % at 10 µM; HCT116 PTEN-null viability, 60 h; active compounds read low;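 active = viability at or below a set limit, 4 SD under the median of all tested compounds, cut at about 3.7% in these data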;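 note: PTEN knockout HCT116 line with beta catenin targeted HCT116 as companion control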
HCT116 bCat-KO: primary screen for growth suppressors in beta-catenin knockout HCT116 cells (colon tumor, human) | viability, % at 10 µM | HCT116 beta-catenin knockout viability, CellTiter-Glo, 60 h; active compounds read low | 1.5% of 140,000 active;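 active = viability at or under a set limit, the compound median less 4 SD, cut at about 6% in these data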;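 note: 0% = Hyamine 1622 control at 20 µM and 100% = untreated cell control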
Fibroblast inh: antiproliferative effect on LL 47 fibroblasts – human, LL 47 cells, CellTiter-Glo luminescence, primary screen; AID 719, 2007; 1.1% of 85,000 active; viability, % at 10 µM; LL 47 human lung fibroblast viability, ATP luminescence; active compounds read low;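 active = viability at or below 50% in the single dose screen; inactive = viability above 50%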;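 note: compound exposure lasted 72 h before the ATP readout; 100% = median luminescence of untreated cell-only wells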
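Signal: luminescent ATP detection, CellTiter-Glo; assay system: LL 47 human lung fibroblasts; input: 1,150 cells/well; incubation: overnight cell rest, 72 h compound treatment at 37 °C; measure: % viability versus median cells-only luminescence; medium: IMEM growth medium with 15% fetal bovine serum; dosing: compound addition at 0.1% DMSO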
HUVEC inhibit: inhibitors of HUVEC proliferation, primary screen, cell-based, 384-well | CellTiter-Glo luminescence, 72 h; active compounds read low | viability, % at 10 µM (by protocol) | 1.1% of 86,000 active | AID 648, 2007;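 active = viability at or below 30%; inactive = viability above 30%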;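 note: 100% = median luminescence of DMSO-only cell control wells on each plate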
Active calls of the source: *.

How did Cc1cc(NC(=O)c2cnn3c(C(F)(F)F)cc(-c4ccccc4)nc23)no1 do in these assays?
H69AR inhibit: 38*; HCT116 PTEN-null: 71; HCT116 bCat-KO: 78; Fibroblast inh: 94; HUVEC inhibit: 89

How did Cc1ccc(C(=O)CN2/C(=C(\O)c3ccccc3)C(=O)c3ccccc3S2(=O)=O)c(C)c1 do in these assays?
H69AR inhibit: 24*; HCT116 PTEN-null: 35; HCT116 bCat-KO: 40; Fibroblast inh: 91; HUVEC inhibit: 78

Results for CN(C)S(=O)(=O)c1cccc(NC(=O)COC(=O)c2cccc(S(=O)(=O)N3CCc4ccccc4C3)c2)c1 ?
HCT116 PTEN-null: 0.2*; HCT116 bCat-KO: 0.7*

How did Cn1c(=O)[nH]c(=O)c2c1nc(Br)n2Cc1ccccc1Cl do in these assays?
H69AR inhibit: 27*; HCT116 PTEN-null: 78; HCT116 bCat-KO: 89; Fibroblast inh: 97; HUVEC inhibit: 101

How did Cc1nn(-c2ccccc2)c(Cl)c1/C=N/Nc1nc2ccccc2[nH]1 do in these assays?
HCT116 PTEN-null: 29; HCT116 bCat-KO: 32

How did Cc1nc(SCc2nc3ccccc3[nH]2)c2oc3ccccc3c2n1 do in these assays?
H69AR inhibit: 65; HCT116 PTEN-null: 47; HCT116 bCat-KO: 58; Fibroblast inh: 90; HUVEC inhibit: 87

What do the screens show for `Cc1noc(C)c1COc1cccc(C(=O)Nc2ccccc2N2CCOCC2)c1`?
HCT116 PTEN-null: 79; HCT116 bCat-KO: 83

What do the screens show for `C/C(CC(=O)N1CCN(C=O)CC1)=N\NC(=O)c1cc2ccccc2cc1O`?
HCT116 PTEN-null: 51; HCT116 bCat-KO: 41

Results for C=C(CC)C(=O)c1ccc(OCC(=O)O)c(Cl)c1Cl ?
H69AR inhibit: 12*; HCT116 PTEN-null: 72; HCT116 bCat-KO: 72; Fibroblast inh: 60; HUVEC inhibit: 57

How did CCCCCCn1c(=O)[nH]c2nc3cc(N)ccc3nc2c1=O do in these assays?
HCT116 PTEN-null: 67; HCT116 bCat-KO: 64

How did Cc1nc(NC(=O)c2ccccc2)sc1-c1csc(N)n1 do in these assays?
H69AR inhibit: 30*; HCT116 PTEN-null: 44; HCT116 bCat-KO: 34; Fibroblast inh: 84; HUVEC inhibit: 55

How did CC(C)(C)NC(=O)COC(=O)/C=C/c1ccccc1[N+](=O)[O-] do in these assays?
HCT116 PTEN-null: 106; HCT116 bCat-KO: 100

How did COc1cc(C(=O)N2c3ccccc3CC2C)cc(OC)c1OC (configuration not stated) do in these assays?
H69AR inhibit: 38*; HCT116 PTEN-null: 87; HCT116 bCat-KO: 99; Fibroblast inh: 95; HUVEC inhibit: 93

How did CC(=O)[C@H]1[C@H](c2cccc(Cl)c2)C(C#N)(C#N)[C@@H]2c3ccccc3C=CN21 do in these assays?
HCT116 PTEN-null: 77; HCT116 bCat-KO: 88

Results for Cc1ccn2c(Nc3ccccc3C)c(-c3ccncc3)nc2c1 ?
HCT116 PTEN-null: 75; HCT116 bCat-KO: 66

How did CC(=O)C(C(C)=O)c1c(Cl)c(O)c(O)c2c(C(=O)c3ccccc3)coc12 do in these assays?
H69AR inhibit: 1.6*; HCT116 PTEN-null: 66; HCT116 bCat-KO: 62; Fibroblast inh: 47*; HUVEC inhibit: 66

What do the screens show for `Cc1nn(C)cc1/C=N/NC(=O)C(C)(C)Oc1ccc(Cl)cc1`?
HCT116 PTEN-null: 92; HCT116 bCat-KO: 98

Results for COc1ccc(NC(=O)Nc2nnc(N3CCC(C)CC3)s2)cc1OC ?
H69AR inhibit: 37*; HCT116 PTEN-null: 90; HCT116 bCat-KO: 98; Fibroblast inh: 94; HUVEC inhibit: 83

What do the screens show for `CCOc1cc(/C=C2/C(=O)N(c3ccccc3)N=C2C)ccc1OC(=O)c1cccs1`?
HCT116 PTEN-null: 93; HCT116 bCat-KO: 87

Results for O=C(c1ccccc1)c1nn(-c2ccc(Cl)cc2)c(=O)cc1C(F)(F)F ?
HCT116 PTEN-null: 1.7*; HCT116 bCat-KO: 2.2*

Results for COc1ccc(-c2cnnc(N/N=C/c3c(C)nn(-c4ccccc4)c3Cl)n2)cc1 ?
HCT116 PTEN-null: 2.9*; HCT116 bCat-KO: 4.7*

How did O=C(NC1CC2CCC1C2)C1COc2ccccc2O1 (configuration not stated) do in these assays?
H69AR inhibit: 96; HCT116 PTEN-null: 100; HCT116 bCat-KO: 99; Fibroblast inh: 103; HUVEC inhibit: 101

What do the screens show for `O=C(CSc1nnc(CNC(=O)c2cccs2)o1)NC1CCCCC1`?
H69AR inhibit: 98; HCT116 PTEN-null: 108; HCT116 bCat-KO: 102; Fibroblast inh: 95; HUVEC inhibit: 91

What do the screens show for `Cc1cc(C(=O)CSc2n[nH]c(N)n2)c(C)n1-c1ccc(F)cc1`?
H69AR inhibit: 40*; HCT116 PTEN-null: 60; HCT116 bCat-KO: 44; Fibroblast inh: 94; HUVEC inhibit: 94

How did CCOCc1cnc(C)nc1NCC(=O)c1c(C)n(C)c2ccc(OC)cc12 do in these assays?
H69AR inhibit: 34*; HCT116 PTEN-null: 91; HCT116 bCat-KO: 94; Fibroblast inh: 96; HUVEC inhibit: 61

Results for CNc1ccc(Br)cc(C(=O)/C=C/c2ccc(OC)cc2)c1=O ?
HCT116 PTEN-null: 37; HCT116 bCat-KO: 48

What do the screens show for `C=C(c1ccc(OC)cc1)c1ccc(OC)cc1`?
H69AR inhibit: 32*; HCT116 PTEN-null: 75; HCT116 bCat-KO: 71; Fibroblast inh: 95; HUVEC inhibit: 83

What do the screens show for `Cc1cccc(-c2nnc(NC(=O)c3ccc(Cl)cc3)o2)c1`?
H69AR inhibit: 25*; HCT116 PTEN-null: 6; HCT116 bCat-KO: 29; Fibroblast inh: 106; HUVEC inhibit: 3.2*

Results for O=c1c2ccccc2sn1-c1ccccc1 ?
HCT116 PTEN-null: 47; HCT116 bCat-KO: 10

How did CCCCCc1nc2ccccc2c(=O)n1NC(=O)c1c(O)c2cccc3c2n(c1=O)CCC3 do in these assays?
H69AR inhibit: 27*; Fibroblast inh: 92; HUVEC inhibit: 102

What do the screens show for `CN(C1=C(NC(=O)c2ccc(Cl)cc2)C(=O)c2ccccc2C1=O)c1ccccc1`?
HCT116 PTEN-null: 1.6*; HCT116 bCat-KO: 1.6*

Results for COc1ccc(OCCNC(=O)c2ccccc2OCC(=O)N2CCCCC2)cc1 ?
H69AR inhibit: 31*; HCT116 PTEN-null: 75; HCT116 bCat-KO: 79; Fibroblast inh: 92; HUVEC inhibit: 86
